As usually defined, the IC50 is the concentration that inhibits the measured activity by half. Usually ED50 stands for the dose that gives a 50% effect, or the effect in half of the subjects.

Experiment [1] has as its target T1, D(2) dopamine receptor (Rattus norvegicus, UniProt P61169). Kind of experiment: Affinity for [3H]N-propylnorapomorphine (NPA) Dopamine receptor D2.
In experiment [2] the test system is Rattus norvegicus. The experiment in a line: Inhibition of gamma-butyrolactone-stimulated DOPA synthesis in the corpus striatum of rats (dose administered subcutaneously). Format: functional. Particulars: sc. The gist of the method:
(§1)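 Male Long-Evans rats dosed 30 min before GBL (750 mg/kg ip) plus decarboxylase inhibitor NSD 1015 (100 mg/kg ip); killed 30 min later. Striatal DOPA measured by HPLC with electrochemical detection. Expressed as percentage reversal versus GBL/NSD 1015-treated animals; N = 4–5.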

For experiment [3], the system named is Rattus norvegicus. The experiment in a line: Inhibition of locomotor activity (LMA) in rats generated from four doses of 5-12 animals per dose (dose administered subcutaneously). As to conditions: sc.
Experiment [4] concerns Rattus norvegicus. Kind of experiment: Reversal of reserpine-induced depression in rat (dose administered subcutaneously). Particulars: sc. It counts as functional. In outline: (§2)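 Rats pretreated with reserpine 5 mg/kg 24 h before testing; drug given sc and reversal of spontaneous locomotor inhibition measured; ED50 derived from three doses with 5–10 rats per dose.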
The test system of experiment [5] is Rattus norvegicus. Kind of experiment: Inhibition of locomotor activity (LMA) in rats generated from four doses of 5-12 animals per dose (dose administered po).
The target in experiment [6] is T1, D(2) dopamine receptor. The experiment in a line: Concentration inhibiting specific binding of [3H]haloperidol to Dopamine receptor D2 from rat striatal brain.
For experiment [7], the species on record is Rattus norvegicus. The experiment in a line: Inhibition of gamma-butyrolactone-stimulated DOPA synthesis in the corpus striatum of rats. It counts as functional. In outline: as §1
Experiment [8] has as its system Rattus norvegicus. The experiment in a line: Inhibition of dopamine neuronal firing activity in the rat substantia nigra DA neutrons (2.2 mg/kg administered intraperitoneally). Format: functional. The gist of the method:
(§3)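 Chloral hydrate-anesthetized rats; zona compacta DA cells recorded, identified by waveform and firing pattern, site confirmed histologically. Drug given ip via indwelling catheter. Baseline is the mean of the 2 min before injection; effect is the mean over the 1-min period of maximal inhibition; percent decrease, N = 3–4 cells.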

The subject of experiment [9] is Rattus norvegicus. The experiment in a line: Inhibition of gamma-butyrolactone-stimulated DOPA synthesis in the corpus striatum of rats (30 mg/kg administered intraperitoneally). Format: functional. In outline: as §1
The next experiment relates to Mus musculus. The experiment in a line: Inhibition of locomotor activity (LMA) in mice by the compound administered intraperitoneally. It counts as functional. In outline:
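Spontaneous exploratory locomotor activity in mice after ip dosing; ED50 derived from four doses with at least three animals per dose.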

Experiment [10] relates to Rattus norvegicus. Kind of experiment: Reversal of reserpine-induced depression in rat (dose administered subcutaneously) Values generated from three doses;5-10 rats were used per dose. It counts as functional. As to conditions: sc. In outline: as §2
In experiment [11] the test system is Rattus norvegicus. Kind of experiment: Inhibition of gamma-butyrolactone-stimulated DOPA synthesis in the corpus striatum of rats (2 mg/kg administered intraperitoneally). It counts as functional. The gist of the method:
as §1

Experiment [12] deals with Rattus norvegicus. The experiment in a line: Reversal of reserpine-induced depression in rat (dose administered subcutaneously) Values generated from three doses; 5-10 rats were used per dose. As to conditions: sc.
Experiment [13] concerns Rattus norvegicus. Kind of experiment: Inhibition of dopamine neuronal firing activity in the rat substantia nigra DA neutrons (0.25 mg/kg administered intraperitoneally). Format: functional. In outline:
as §3

The mark [14] stands for this setting: Mus musculus, ip, read-out: ED50.

T1 sequence (P61169 whole entry): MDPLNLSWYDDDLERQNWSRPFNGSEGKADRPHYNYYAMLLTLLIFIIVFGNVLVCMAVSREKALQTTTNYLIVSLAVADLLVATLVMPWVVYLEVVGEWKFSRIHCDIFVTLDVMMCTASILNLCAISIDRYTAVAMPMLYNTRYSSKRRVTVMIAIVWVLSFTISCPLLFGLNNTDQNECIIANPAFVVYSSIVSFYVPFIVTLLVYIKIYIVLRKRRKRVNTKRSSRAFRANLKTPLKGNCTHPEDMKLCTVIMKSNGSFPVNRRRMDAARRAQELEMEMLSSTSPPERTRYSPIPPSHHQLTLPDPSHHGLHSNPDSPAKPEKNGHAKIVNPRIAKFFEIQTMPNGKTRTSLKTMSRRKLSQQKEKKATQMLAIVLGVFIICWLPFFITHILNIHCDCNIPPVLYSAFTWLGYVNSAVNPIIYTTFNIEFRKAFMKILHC

In the case of `CCCN1CCO[C@@H]2c3cc(O)ccc3OC[C@H]21`, the IC50 at D(2) dopamine receptor [1] was 123 nM; at D(2) dopamine receptor [6] it was 409 nM. Moreover, the ED50 with Rattus norvegicus [2] stood at 0.03 mg/kg; with Rattus norvegicus [3] it was 0.03 mg/kg; in the experiment on Rattus norvegicus [4], 6.25 mg/kg; in the experiment on Rattus norvegicus [5], 5.8 mg/kg; in the experiment on Mus musculus it was 5.4 mg/kg. In addition, in the experiment filed under Rattus norvegicus [7], the Dose was found to be 100%. In addition, the Decrease in the experiment on Rattus norvegicus [8] was found to be 100%. Besides, in the experiment on Rattus norvegicus [9], the “Percent reversal of GBL-stimulated DOPA synthesis” value (from here on “Percent reversal”) amounted to 88.4%.
With `CCCN1CCO[C@@H]2c3cc(O)ccc3OC[C@H]21` (racemic), the IC50 at D(2) dopamine receptor [6] was 900 nM. This compound also yielded a Decrease in the experiment with Rattus norvegicus [8] of 99%. The “Percent reversal” value in the experiment on Rattus norvegicus [9] amounted to 61.8%. This compound also gave an ED50 in the experiment on Mus musculus of 11 mg/kg.
As to `CCCN(CCC)C1COc2ccc(O)cc2C1` (stereo not given), the ED50 with Rattus norvegicus [2] worked out at 0.04 mg/kg; in the experiment with Rattus norvegicus [3] it was 0.17 mg/kg; with Rattus norvegicus [10] it was 13.4 mg/kg; with Mus musculus (setting [14]), 11.3 mg/kg. The same compound displayed a Decrease in the experiment with Rattus norvegicus [8] of 100%. In the experiment with Rattus norvegicus [9], the “Percent reversal” value is given as 100%.
In the experiment on Rattus norvegicus [11], `CN1CCc2cccc3c2[C@H]1Cc1ccc(O)c(O)c1-3` [APOMORPHINE] came in with an Increase of 100%. Also, the ED50 with Rattus norvegicus [2] worked out at 0.06 mg/kg; with Rattus norvegicus [3], 0.021 mg/kg; in the experiment with Rattus norvegicus [12] it was 0.096 mg/kg; in the experiment with Mus musculus (setting [14]), 0.3 mg/kg. In the experiment on Rattus norvegicus [13], the Decrease is reported as 100%.
The compound `CCCN1CCO[C@H]2c3cc(O)ccc3OC[C@@H]21` yielded an IC50 on D(2) dopamine receptor [6] of over 100000 nM. Moreover, in the experiment on Rattus norvegicus [8], the Decrease was 9%. Also, in the experiment on Rattus norvegicus [9], the “Percent reversal” value was 0%. Also, the ED50 in the experiment on Mus musculus (setting [14]) was over 30 mg/kg.

For the origin of these results see ChEMBL document CHEMBL1124965, “Synthesis and dopamine agonist properties of (+-)-trans-3,4,4a,10b-tetrahydro-4-propyl-2H,5H-[1]benzopyrano [4,3-b]-1,4-oxazin-9-ol and its enantiomers” (J Med Chem, 1990).
